Measurements pooled from the literature.
Each line is one published result; the experiments were not run side by side. pEC50, pIC50: −log10 of the molar value. In brackets after ≈: the same amount, converted by molar mass.

CCN1CCN(C(=O)N[C@@H](C(=O)N[C@@H]2C(=O)N3C(C(=O)O)=C(CSc4nnnn4C)CS[C@H]23)c2ccc(O)cc2)C(=O)C1=O  MIC (Clostridioides difficile; microbial growth, broth dilution; 24 h): 100 µg/mL
O=[N+]([O-])c1ccc(C2=[N+]([O-])c3ccccc3N3CCN=C23)cc1  MIC90 (Clostridioides difficile; microbial growth): ≤ 0.06 µg/mL
CC(C)(C)C(=O)OCOP(=O)(COCCn1cnc2c(N)ncnc21)OCOC(=O)C(C)(C)C  pIC50 (Hepatitis B virus; viral replication, qPCR; HepG2.2.15; 14 days): 6.06
Cc1ncc([N+](=O)[O-])n1CCO  MIC50 (Clostridioides difficile; microbial growth): 0.25 µg/mL (≈ 1.46 µM)
CC(C)OC(=O)OCOP(=O)(CO[C@H](C)Cn1cnc2c(N)ncnc21)OCOC(=O)OC(C)C  pIC50 (Hepatitis B virus; viral replication, qPCR; HepG2.2.15; 14 days): 6.70
C[C@@H]1C[C@@H]([C@H](O)CC2CC(=O)NC(=O)C2)C(=O)[C@@H](C)C1  MIC (Saccharomyces cerevisiae; microbial growth): 3 µM
O=C1Cc2ccccc2C(=O)N1O  pEC50 (Hepatitis B virus; viral replication, inhibitor, qPCR; HepDES19; 72 h): 5.38
C[C@H]1COCCN1c1nc(NCc2cccnc2C(F)(F)F)c2cccnc2n1  MIC (Clostridioides difficile; microbial growth, broth dilution; 630): 64 µg/mL
CC(C)OC(=O)[C@H](C)N[P@](=O)(CO[C@H](C)Cn1cnc2c(N)ncnc21)Oc1ccccc1  inhibition (Hepatitis B virus; viral replication, inhibitor; HepG2.2.15; 1 µM, 6 days): ~65%
CN[C@H](CC(C)C)C(=O)N[C@H]1C(=O)N[C@@H](CC(N)=O)C(=O)N[C@H]2C(=O)N[C@H]3C(=O)N[C@H](C(=O)N[C@H](C(=O)O)c4cc(O)cc(O)c4-c4cc3ccc4O)[C@H](O)c3ccc(c(Cl)c3)Oc3cc2cc(c3O[C@@H]2O[C@H](CO)[C@@H](O)[C@H](O)[C@H]2O[C@H]2C[C@](C)(N)[C@H](O)[C@H](C)O2)Oc2ccc(cc2Cl)[C@H]1O  MIC (Clostridioides difficile; microbial growth, broth dilution; 24 h): 1 µg/mL
CC[C@H](C)C[C@H](C)CCCCCCCCC(=O)N[C@H]1C[C@@H](O)[C@@H](NCCN)NC(=O)[C@@H]2[C@@H](O)CCN2C(=O)[C@H]([C@H](O)CCN)NC(=O)[C@H]([C@H](O)[C@@H](O)c2ccc(O)cc2)NC(=O)[C@@H]2C[C@@H](O)CN2C(=O)[C@H]([C@@H](C)O)NC1=O  MIC (Saccharomyces cerevisiae; microbial growth, broth dilution; S288C): 0.25 µg/mL
N#C[C@]1(CO)O[C@@H](n2cnc3c(=O)[nH]c(N)nc32)C[C@@H]1O  pIC50 (Hepatitis B virus; viral replication, qPCR; HepG2.2.15; 14 days): 9.30
[O-][N+]1=C(c2ccc(Cl)cc2)C2=NCCN2c2ccccc21  MIC50 (Fusobacterium nucleatum; microbial growth): ≤ 0.06 µg/mL
C=C1[C@H](CO)[C@@H](O)C[C@@H]1n1cnc2c(=O)[nH]c(N)nc21  pIC50 (Hepatitis B virus; viral replication, qPCR; HepG2.2.15; 14 days): 8.52
O=C(NCc1ccc2c(c1)OCO2)c1ccc(Br)cc1F  MIC (Saccharomyces cerevisiae; microbial growth; BY4743; 72 h): > 200 µM
